Experimental data published in ChEMBL document CHEMBL1914351, “Design, synthesis and biological evaluation of 3-substituted 2,5-dimethyl-N-(3-(1H-tetrazol-5-yl)phenyl)pyrroles as novel potential HIV-1 gp41 inhibitors” (Bioorg Med Chem, 2011).

How the values were obtained:
[1] = Cytotoxicity against human MT2 cells after 4 days using XTT assay; type: cell-based
Outline: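 MT-2 cells (5×10^5/mL) mixed with equal volume of graded compound concentrations, 37 °C for 4 days; XTT (1 mg/mL) containing 0.02 µM PMS added, A450 read after 4 h. CC50 calculated by CalcuSyn; triplicate, mean ± SD.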

[2] = Selectivity index, ratio of CC50 for human MT2 cells to EC50 for HIV1 3B; type: toxicity, cell-based; conditions: read-out: Ratio CC50/EC50
Outline: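 Ratio CC50/EC50, CC50 from XTT cytotoxicity in MT-2 cells over 4 days and EC50 from p24 inhibition in HIV-1 IIIB-infected MT-2 cells at day 4.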

[3] = test system: Human immunodeficiency virus 1; experiment: Antiviral activity against HIV1 3B infected in human MT2 cells assessed as inhibition of p24 production after 4 days by ELISA; type: functional, organism-based
[4] = Inhibition of HIV1 gp41 assessed as gp41-six-helix bundle formation after 30 mins by sandwich ELISA; design: species or system Human immunodeficiency virus 1
Outline: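 N36 peptide (2 µM) preincubated with graded compound concentrations at 37 °C for 30 min, then C34 (2 µM) added for another 30 min at 37 °C. Mixture captured on plates coated with anti-6-HB rabbit IgG (10 µg/mL); detected with mAb NC-1, biotinylated anti-mouse IgG, SA-HRP, TMB; A450. Percent inhibition calculated; triplicate.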

[5] = Human immunodeficiency virus 1, 3B, MT2, 96 h, read-out: EC50

Row | SMILES | CC50 at 96 h [1] [µM] | selectivity ratio [2] | EC50 [3, 5] [µM] | IC50 ([4]; read-out: IC50) [µM] | EC50 ([3]; mt2) | IC50 [4]
1 | Cc1cc(/C=C2\SC(=S)N(c3ccc(O)cc3)C2=O)c(C)n1-c1cccc(-c2nnn[nH]2)c1 | 45.6 | 1.8 | 25.7 | 20.6 | – | –
2 | COc1ccc(N2C(=O)N/C(=C\c3cc(C)n(-c4cccc(-c5nnn[nH]5)c4)c3C)C2=O)cc1 | 101 | 2 | 51.6 | 22.6 | – | –
3 | Cc1cc(/C=C2\NC(=O)N(c3cccc(C(F)(F)F)c3)C2=O)c(C)n1-c1cccc(-c2nnn[nH]2)c1 | 76.5 | 1.6 | 48.9 | 41.6 | – | –
4 | Cc1cc(C=C(C#N)C#N)c(C)n1-c1cccc(-c2nnn[nH]2)c1 | > 400 | – | – | – | Not Active | Not Active
5 | Cc1cc(/C=C2\SC(=S)N(c3cccc(C(F)(F)F)c3)C2=O)c(C)n1-c1cccc(-c2nnn[nH]2)c1 | 15.8 | 2.3 | 6.8 | – | – | Not Active
6 | CCOC(=O)/C(C#N)=C/c1cc(C)n(-c2cccc(-c3nnn[nH]3)c2)c1C | 76.8 | 4.3 | 18 | – | – | Not Active
7 | Cc1cc(/C=C2\SC(=S)N(Cc3ccccc3)C2=O)c(C)n1-c1cccc(-c2nnn[nH]2)c1 | 150 | 12 | 12.3 | 12.7 | – | –
8 | O=C(O)c1cc(-n2cccc2)ccc1Cl | – | – | – | 58.7 | – | –
9 | Cc1cc(/C=C/[N+](=O)[O-])c(C)n1-c1cccc(-c2nnn[nH]2)c1 | 78.8 | 2.7 | 29.3 | – | – | Not Active
10 | COc1ccc(N2C(=O)/C(=C/c3cc(C)n(-c4cccc(-c5nnn[nH]5)c4)c3C)SC2=S)cc1 | 87 | 1.8 | 47.9 | 9.2 | – | –
11 | Cc1cc(/C=C2\SC(=S)N(c3cccc(Br)c3)C2=O)c(C)n1-c1cccc(-c2nnn[nH]2)c1 | 22.6 | 2.3 | 9.8 | – | – | Not Active
12 | Cc1cc(/C=C2\SC(=S)N(c3ccc(Br)cc3)C2=O)c(C)n1-c1cccc(-c2nnn[nH]2)c1 | 46.8 | 21 | 2.2 | 4.6 | – | –
13 | Cc1cc(/C=C2\SC(=S)N(CCc3ccccc3)C2=O)c(C)n1-c1cccc(-c2nnn[nH]2)c1 | 45.7 | 11 | 4.1 | 28.1 | – | –
14 | COc1cccc(N2C(=O)/C(=C/c3cc(C)n(-c4cccc(-c5nnn[nH]5)c4)c3C)SC2=S)c1 | 40.6 | 6.8 | 6 | 3.1 | – | –
15 | Cc1cc(/C=C2\SC(=S)N(c3cccc(O)c3)C2=O)c(C)n1-c1cccc(-c2nnn[nH]2)c1 | 35.6 | 5.7 | 6.3 | 7.7 | – | –
16 | Cc1ccc(C)n1-c1cccc(-c2nnn[nH]2)c1 | – | 32 | – | 25.6 | – | –
17 | Cc1cc(/C=C2\SC(=S)N(c3ccc(C(F)(F)F)cc3)C2=O)c(C)n1-c1cccc(-c2nnn[nH]2)c1 | 27.1 | 2.1 | 13.1 | 2.7 | – | –
18 | CCOC(=O)C(=Cc1cc(C)n(-c2cccc(-c3nnn[nH]3)c2)c1C)C(=O)OCC | 77.4 | 4.5 | 17.2 | 12.1 | – | –
19 | Cc1cc(/C=C2\SC(=S)N(c3ccccc3)C2=O)c(C)n1-c1cccc(-c2nnn[nH]2)c1 | 61 | 19 | 3.2 | 4.4 | – | –
20 | Cc1cc(/C=C2\SC(=S)N(c3cccc([N+](=O)[O-])c3)C2=O)c(C)n1-c1cccc(-c2nnn[nH]2)c1 | 77 | 3.2 | 23.9 | 3.2 | – | –
